# MsrA inhibitor – inhibits bovine methionine sulfoxide reductase A | inhibition, % at 15.5 µM | AID 651718 | purified bovine MsrA, absorbance read-out | hit rate 0.75% among 360,000;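 further: 0% = vehicle wells with enzyme and 100% = reference inhibitor wells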
# bovine MsrA act – bovine methionine sulfoxide reductase A activation | purified bovine MsrA, absorbance read-out | activation, % at 10.6 µM | hit rate 0.3% among 360,000 | AID 602163; in the data active means activation above about 7.5%;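 further: 0% = vehicle and 100% = reference activator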
# IMP-1 inh – blocks Pseudomonas aeruginosa IMP-1 metallo-beta-lactamase | purified IMP-1, nitrocefin hydrolysis, epi-absorbance fluorescence | inhibition, % at 5.6 µM | hit rate 0.45% among 290,000;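 active means inhibition above the mean plus 3 SD of all compounds in the same screening run, cut at about 4.5% in these data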;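 further: 0% = IMP-1 with DMSO and 100% = DMSO wells lacking enzyme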
#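 assay system = purified recombinant IMP-1 metallo-beta-lactamase enzyme | schedule = 15 min preincubation plus 25 min reaction at 25 °C | signal = Epi-absorbance fluorescence, 480 nm excitation, 530 nm emission | read-out basis = percent inhibition from optical density relative to buffer-blank wells | controls = IMP-1 with DMSO as 0%, enzyme-free DMSO as 100%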
# PKA-R2B act – activators of human PKA-R2B complex. hit rate 0.079% among 340,000. AID 504700. P22694+P31323. PKA-R2B holoenzyme dissociation, Cy5-IP20 fluorescence polarization; R2B truncated from residue 108, S112A mutant; 0% DMSO only, 100% 113 µM cGMP. activation, % at 11.4 µM;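 active means activation above a cutoff set at the mean over all compounds plus 3 SD, cut at about 18% in these data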;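 further: higher means more holoenzyme dissociation and a rise in polarization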
# Target sequence (P31323 whole entry, looked up, other chains not shown, the tested form may be a part): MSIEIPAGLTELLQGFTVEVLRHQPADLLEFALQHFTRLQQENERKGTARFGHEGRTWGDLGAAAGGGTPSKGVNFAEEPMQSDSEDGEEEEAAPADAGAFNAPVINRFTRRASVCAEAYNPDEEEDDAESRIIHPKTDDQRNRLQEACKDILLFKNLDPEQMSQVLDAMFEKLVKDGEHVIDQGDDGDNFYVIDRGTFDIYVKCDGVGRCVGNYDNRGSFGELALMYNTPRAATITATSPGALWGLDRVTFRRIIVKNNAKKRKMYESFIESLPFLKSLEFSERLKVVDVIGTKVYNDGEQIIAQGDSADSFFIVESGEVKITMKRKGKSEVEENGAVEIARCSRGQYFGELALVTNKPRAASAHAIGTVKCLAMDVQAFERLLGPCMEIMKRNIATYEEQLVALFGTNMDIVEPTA
# PKA-R1A act – PKA-R1A complex activation | P00514+P68181 | PKA-R1A dissociation, Cy5-IP20 fluorescence polarization; scaled: DMSO 0%, 113 µM cGMP 100% | activation, % at 11.4 µM | hit rate 0.083% among 340,000 | AID 504707;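 active means percent activation above the mean of all tested compounds plus 3 SD, cut at about 19% in these data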;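 further: higher means more PKAc released from R1A so a rise in polarization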
# VIM-2 inh – blocks Pseudomonas aeruginosa VIM-2 metallo-beta-lactamase; purified VIM-2, nitrocefin hydrolysis, epi-absorbance fluorescence; inhibition, % at 5.6 µM; hit rate 0.89% among 290,000; AID 1527;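 active means inhibition above the mean of all tested compounds plus 3 SD, cutoff set per screening run, cut at about 7.5% in these data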;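 further: red hydrolysis product quenches plate fluorescence so inhibitors raise well fluorescence; 0% = enzyme with DMSO and 100% = DMSO without enzyme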
# MsrA conf – bovine MsrA inhibition, confirmed; shares compounds with MsrA inhibitor; purified bovine MsrA, absorbance read-out; inhibition, % at 15.5 µM; hit rate 41% among 2,300;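 further: coupled to thioredoxin reductase with NADPH and selenocystamine and DMSO as substrate; 0% = vehicle only and 100% = full effect of reference inhibitor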
# * = called active by the depositor; / = no result shown. In the library only some 2.1% were active in any assay of this set; here they are far more common. Unless noted, no stated cut-off is given here; in the data, active means inhibition above about 4.5%; inactive means the rest.
SMILES,MsrA inhibitor,bovine MsrA act,IMP-1 inh,PKA-R2B act,PKA-R1A act,VIM-2 inh,MsrA conf
Cc1ccsc1/C=N/Nc1nc(=O)[nH]nc1C,5.3*,-5.0,-1.8,5.0,4.5,-1.1,4.3
O=c1oc(-c2ccc(O)c(O)c2)cc2cccc(O)c12,1.5,-2.8,/,-13.2,1.9,/,/
CC1(C)CN(CCc2ccccc2)C(=O)[C@H]1CC(=O)Nc1ccccc1,-1.3,-0.2,/,-2.2,3.3,/,/
O=C1c2ccccc2C(=O)N1CCCCN(C(=O)c1cc([N+](=O)[O-])cc([N+](=O)[O-])c1)c1ccc(Cl)cc1,0.0,-7.4,-2.2,-7.9,1.7,-2.2,/
CC(c1nnc(SCC(=O)Nc2cc([N+](=O)[O-])ccc2F)n1Cc1ccccc1)N(C)C (stereo unspecified),1.0,-1.7,-4.5,-1.3,-2.8,-3.4,/
Cc1c(C(=O)N2CCCCCC2)c(S(=O)(=O)Nc2cccc(F)c2)c(C)n1C,-0.7,-2.5,-2.4,-1.6,-4.2,1.9,/
Cc1cccc(C)c1OCC(=O)OC/C(O)=C(\C#N)c1nc2ccccc2[nH]1,0.6,-8.1,-1.9,-7.3,-10.1,4.0,/
CSCC[C@H](NC(=O)COc1cc2c(c3oc(=O)c(C)c(C)c13)CCC(C)(C)O2)C(=O)O,3.2,-2.9,-1.7,-1.9,-5.5,2.7,/
CC(C)n1nccc1NS(=O)(=O)c1ccccc1,-0.1,-4.1,/,-2.6,3.4,/,/
COc1cccc(/C=C(\CC(=O)O)c2nc3ccccc3s2)c1,3.0,-17.4,-1.9,0.3,-8.3,2.9,/
Cc1nc(N2CCOCC2)sc1C=O,6.6*,-6.9,-2.4,2.7,3.0,-2.6,3.6
Cc1nn(C)cc1/C=C/C(=O)c1cccs1,5.4*,-3.5,1.1,4.3,3.4,-3.7,4.4
O=C(Oc1ccccc1Cl)c1ccccc1P(=O)(O)O,-0.5,-1.8,-4.3,1.9,-10.6,-1.0,/
CCOC(=O)C(=O)Cc1cccnn1,1.6,-2.3,/,5.9,7.3,/,/
C[C@@H]1CN([C@H](C)CO)C(=O)CCCn2cc(nn2)CO[C@H]1CN(C)C(=O)Nc1ccccc1F,0.8,-3.1,/,-8.7,-12.4,/,/
Cn1c(CC(=O)Nc2ccc(Cl)cc2)nnc1SCC(=O)N1CCOCC1,-1.2,-1.9,-1.6,-2.1,2.7,-5.7,/
C=CCC1S/C(=N/N=C/c2cccs2)NC1=O (stereo unspecified),6.7*,-4.3,-2.8,-0.5,-4.6,-2.5,5.7*
Cc1ccccc1-c1ccc2c(c1)[C@@H]1C[C@H]3[C@@H](CN1CC2)[C@H](C)ON3C,3.1,/,/,/,/,/,/
CCCCOc1ccc(-c2csc(N)n2)cc1[N+](=O)[O-],9.4*,-5.0,-1.8,-6.0,-12.0,-2.5,4.4
CN(C)c1ccc(/C=N/N=C2/SC(CC(=O)O)C(=O)N2c2ccc(O)cc2)cc1 (stereo unspecified),5.4*,-5.8,-1.4,8.3,-1.9,-0.3,5.0*
CC1(C)C=C(c2ccc(C=O)s2)CC(C)(C)N1C=O,4.8*,-10.0,-0.6,-4.7,1.0,-0.5,3.5
O=C(NC1CC1)C1CCN(c2nc3ccccc3s2)CC1,0.1,-1.4,-3.1,-1.5,-6.1,-5.3,/
Cc1cc(=O)[nH]c(N/N=C/c2ccc(Br)s2)n1,5.5*,-5.0,-3.1,-11.6,-1.5,-3.3,4.1
COc1cc(C=O)ccc1O,6.2*,-7.5,/,/,/,/,3.3
COc1cc2c(cc1OC)C(c1cc(OC)c(OC)c(OC)c1)C1(O)C(=O)OCC1(O)C2 (stereo unspecified),-0.6,-0.3,/,-6.7,-3.8,/,/
